Reference: ChEMBL document CHEMBL1759963, “Synthesis and biological evaluation of 4-styrylcoumarin derivatives as inhibitors of TNF-α and IL-6 with anti-tubercular activity” (2011)

How the values were obtained:
Format in all cases: functional
THP-1 [1] = test: Antiinflammatory activity in human THP1 cells assessed as inhibition of LPS-induced TNFalpha production at 10 uM after 24 hrs by ELISA; conditions: THP-1, 24 h
Procedure, shortened: (§1)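 THP-1 cells grown in RPMI 1640 with 10% FBS, penicillin and streptomycin, then differentiated with PMA. Test compound or vehicle (0.5% DMSO) added and preincubated 30 min at 37 °C. LPS (E. coli 0127:B8) then added and cells incubated 24 h at 37 °C, 5% CO2. Supernatant TNF-α and IL-6 measured by ELISA. Cytotoxicity checked in parallel by CCK-8. Percent inhibition versus control.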

THP-1 [2] = test: Antiinflammatory activity in human THP1 cells assessed as inhibition of LPS-induced IL6 production at 10 uM after 24 hrs by ELISA; conditions: THP-1, 24 h; procedure, shortened: as §1
[3] = test system: Mycobacterium tuberculosis; test: Antitubercular activity against Mycobacterium tuberculosis H37Rv ATCC 27294 at 6.25 ug/ml by microplate alamar blue assay
Procedure, shortened: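 Primary screen against M. tuberculosis H37Rv (ATCC 27294) in BACTEC 12B medium by microplate Alamar Blue assay. Tested at 6.25 µg/mL or molar equivalent of the highest-MW compound in the congener series. Fluorescent compounds instead tested in the BACTEC 460 radiometric system.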

| SMILES | inhibition at 10 µM (THP-1 [1]) [%] | inhibition at 10 µM (THP-1 [2]) [%] | inhibition at 6.25 µg/mL [3] [%] |
| --- | --- | --- | --- |
| COc1cccc(/C=C/c2c(C#N)c(=O)oc3ccc(Cl)cc23)c1 | 73 | 0 | 31 |
| CN(C)c1ccc(/C=C/c2c(C#N)c(=O)oc3ccc(Cl)cc23)cc1 | 33 | 0 | 79 |
| N#Cc1c(/C=C/c2ccco2)c2cc(Cl)ccc2oc1=O | 9 | 0 | 63 |
| N#Cc1c(/C=C/c2ccc(F)cc2)c2cc(Cl)ccc2oc1=O | 0 | 61 | – |
| COc1cc(/C=C/c2c(C#N)c(=O)oc3ccc(Cl)cc23)cc(OC)c1OC | 38 | 8 | 87 |
| N#Cc1c(/C=C/c2c3ccccc3cc3ccccc23)c2cc(Cl)ccc2oc1=O | – | – | 81 |
| N#Cc1c(/C=C/c2ccccc2Cl)c2cc(Cl)ccc2oc1=O | 0 | 19 | – |
| N#Cc1c(/C=C/c2cccc(Cl)c2)c2cc(Cl)ccc2oc1=O | 0 | 21 | 69 |
| COc1ccc(/C=C/c2c(C#N)c(=O)oc3ccc(Cl)cc23)cc1OC | 0 | 40 | 63 |
| N#Cc1c(/C=C/c2c[nH]c3ccccc23)c2cc(Cl)ccc2oc1=O | 31 | 0 | – |
| N#Cc1c(/C=C/c2ccc(Cl)cc2)c2cc(Cl)ccc2oc1=O | 0 | 4 | – |
| CSc1ccc(/C=C/c2c(C#N)c(=O)oc3ccc(Cl)cc23)cc1 | 0 | 15 | – |
| N#Cc1c(/C=C/c2cccc([N+](=O)[O-])c2)c2cc(Cl)ccc2oc1=O | 0 | 72 | 69 |
| N#Cc1c(/C=C/c2ccc(O)cc2)c2cc(Cl)ccc2oc1=O | 0 | 73 | – |
| COc1ccc(/C=C/c2c(C#N)c(=O)oc3ccc(Cl)cc23)cc1 | – | – | 33 |
| COc1ccccc1/C=C/c1c(C#N)c(=O)oc2ccc(Cl)cc12 | 19 | 17 | 24 |
| N#Cc1c(/C=C/c2cccc(Oc3ccccc3)c2)c2cc(Cl)ccc2oc1=O | 0 | 11 | 72 |
| N#Cc1c(/C=C/c2cccc(O)c2)c2cc(Cl)ccc2oc1=O | 23 | 39 | – |
| N#Cc1c(/C=C/c2ccccc2[N+](=O)[O-])c2cc(Cl)ccc2oc1=O | 0 | 14 | 11 |
| N#Cc1c(/C=C/c2cccc(Br)c2)c2cc(Cl)ccc2oc1=O | 0 | 2 | 23 |
| C=Cc1ccccc1/C=C/c1c(C#N)c(=O)oc2ccc(Cl)cc12 | 52 | 0 | – |
| N#Cc1c(/C=C/c2ccccc2)c2cc(Cl)ccc2oc1=O | 32 | 87 | 55 |
